From ChEMBL document CHEMBL1149190, “Generation of new protein kinase inhibitors utilizing cytochrome p450 mutant enzymes for indigoid synthesis” (J Med Chem, 2004) come the findings set out here.

Assay [1] addresses T1, Cyclin-dependent kinase 5/CDK5 activator 1 (Homo sapiens) (UniProt Q00535+Q15078). The assay is described as follows: Residual Cyclin-dependent kinase 5-p35nck5a activity with L240C/N297Q mutant cytochrome P450 2A6 extract. Type of assay: protein-complex assay. A digest of the protocol: (§1)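 The indole was fed to E. coli expressing the P450 2A6 variant with NADPH-P450 reductase, grown 42 h at 30 °C. Extract in DMSO (0.3 µL) was added to the CDK5/p25 histone H1 assay: buffer C, 15 µM [γ-33P]ATP, 30 °C. Residual activity given as % of a DMSO-only control. Means of duplicates.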

Assay [2] concerns the target T2, Glycogen synthase kinase-3 (Homo sapiens, UniProt P49840+P49841). The assay is described as follows: (§2) Residual porcine GSK-3-alpha/beta kinase activity with L240C/N297Q mutant cytochrome P450 2A6 extract. Type of assay: protein assay. Details: concentration or dose not given beside the values. To be noted: Sus scrofa; target entry is the homologue from another species. A digest of the protocol: (§3)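 E. coli expressing the P450 2A6 variant plus reductase were grown 42 h at 30 °C with the indole added. DMSO extract (0.3 µL) was tested on axin-purified porcine GSK-3α/β with GS-1 peptide in buffer A, 15 µM [γ-33P]ATP, 30 °C. Residual activity given as % of a DMSO control. Means of duplicates.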

Assay [3] addresses T2, Glycogen synthase kinase-3. The assay is described as follows: (§4) Residual porcine GSK-3-alpha/beta kinase activity with L240C mutant cytochrome P450 2A6 extract. Type of assay: protein assay. To be noted: Sus scrofa; target entry is the homologue from another species. A digest of the protocol:
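GSK-3α/β from porcine brain, purified on immobilized axin and diluted 1/100, assayed in buffer A with GS-1 peptide substrate and 15 µM [γ-33P]ATP for 30 min at 30 °C. Phosphate incorporation read on P81 filters by scintillation counting. Bacterial extract in DMSO added; residual activity given as % of DMSO control, mean of duplicates.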

The target of assay [4] is T1, Cyclin-dependent kinase 5/CDK5 activator 1 (Homo sapiens). The assay is described as follows: Residual Cyclin-dependent kinase 5-p35nck5a activity with L240C-mutant cytochrome P450 2A6 extract. Type of assay: protein-complex assay.
Assay [5] concerns the target Cyclin-dependent kinase 1/cyclin B (Marthasterias glacialis). The assay is described as follows: Inhibition of Cyclin-dependent kinase 1-cyclin B of M-phase Marthasterias glacialis oocytes.
For assay [6], the target named is T2, Glycogen synthase kinase-3. The assay is described as follows: Inhibition of porcine GSK-3-alpha/beta kinase. The format is protein assay, Sus scrofa. The conditions noted are these: target entry is the homologue from another species. A digest of the protocol: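 Porcine brain GSK-3α/β, purified on immobilized axin and diluted 1/100 in 1 mg/mL BSA with 10 mM DTT. Substrate GS-1 phosphopeptide in buffer A (Tris-HCl pH 7.5, MgCl2, EGTA, DTT, heparin) with 15 µM [γ-33P]ATP, 30 min at 30 °C. Read by P81 filter binding and scintillation counting. Duplicates; IC50 as % of control activity.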

Assay [7] deals with Cyclin-dependent kinase 5/CDK5 activator 1 (Homo sapiens, UniProt Q00535). The assay is described as follows: Inhibition of Cyclin-dependent kinase 5-p35nck5a. Type of assay: protein-complex assay. A digest of the protocol: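 Recombinant CDK5 and p25 (truncated p35), each expressed in E. coli as a GST fusion and glutathione-agarose purified, mixed in equal amounts. Read by P81 filter capture and scintillation counting. Expressed as % of uninhibited activity. Duplicates; IC50 determined.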
Sequence of Cyclin-dependent kinase 5/CDK5 activator 1 (Q00535 whole entry, the tested form may be a part): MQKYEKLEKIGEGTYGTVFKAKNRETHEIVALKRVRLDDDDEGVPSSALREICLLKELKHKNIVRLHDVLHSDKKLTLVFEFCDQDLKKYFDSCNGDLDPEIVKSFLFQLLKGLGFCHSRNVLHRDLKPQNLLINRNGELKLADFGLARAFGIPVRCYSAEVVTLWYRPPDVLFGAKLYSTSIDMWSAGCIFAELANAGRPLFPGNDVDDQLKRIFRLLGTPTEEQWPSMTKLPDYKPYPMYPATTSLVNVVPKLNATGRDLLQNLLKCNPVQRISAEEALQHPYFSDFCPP
Sequence of Cyclin-dependent kinase 5/CDK5 activator 1 (Q15078 whole entry, further chain, the tested form may be a part): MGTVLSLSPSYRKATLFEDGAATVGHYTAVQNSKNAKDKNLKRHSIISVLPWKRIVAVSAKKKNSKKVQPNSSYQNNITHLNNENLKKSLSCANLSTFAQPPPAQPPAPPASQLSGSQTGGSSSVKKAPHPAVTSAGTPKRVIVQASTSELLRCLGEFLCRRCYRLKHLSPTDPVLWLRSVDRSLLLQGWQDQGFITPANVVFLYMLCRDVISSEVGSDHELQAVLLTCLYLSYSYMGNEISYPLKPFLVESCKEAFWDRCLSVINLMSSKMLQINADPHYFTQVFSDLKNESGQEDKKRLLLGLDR

The target of assay [8] is T2, Glycogen synthase kinase-3. The assay is described as follows: Residual porcine GSK-3-alpha/beta kinase activity with wild-type cytochrome P450 2A6 extract. Type of assay: protein assay. To be noted: Sus scrofa, target entry is the homologue from another species. A digest of the protocol: as §3
For assay [9], the target named is T1, Cyclin-dependent kinase 5/CDK5 activator 1 (Homo sapiens). The assay is described as follows: Residual Cyclin-dependent kinase 5-p35nck5a activity with wild-type cytochrome P450 2A6 extract. The format is protein-complex assay. A digest of the protocol:
as §1

The target in assay [10] is T2, Glycogen synthase kinase-3. The description is as §2. Type of assay: protein assay. To be noted: Sus scrofa; target entry is the homologue from another species. A digest of the protocol:
as §3

The target of assay [11] is T2, Glycogen synthase kinase-3. Described as §4. The format is protein assay. To be noted: Sus scrofa; target entry is the homologue from another species. A digest of the protocol:
as §3
The source holds these as a separate data set.

Bounds are passed on as bounds.

T2 sequence (P49840 whole entry, looked up): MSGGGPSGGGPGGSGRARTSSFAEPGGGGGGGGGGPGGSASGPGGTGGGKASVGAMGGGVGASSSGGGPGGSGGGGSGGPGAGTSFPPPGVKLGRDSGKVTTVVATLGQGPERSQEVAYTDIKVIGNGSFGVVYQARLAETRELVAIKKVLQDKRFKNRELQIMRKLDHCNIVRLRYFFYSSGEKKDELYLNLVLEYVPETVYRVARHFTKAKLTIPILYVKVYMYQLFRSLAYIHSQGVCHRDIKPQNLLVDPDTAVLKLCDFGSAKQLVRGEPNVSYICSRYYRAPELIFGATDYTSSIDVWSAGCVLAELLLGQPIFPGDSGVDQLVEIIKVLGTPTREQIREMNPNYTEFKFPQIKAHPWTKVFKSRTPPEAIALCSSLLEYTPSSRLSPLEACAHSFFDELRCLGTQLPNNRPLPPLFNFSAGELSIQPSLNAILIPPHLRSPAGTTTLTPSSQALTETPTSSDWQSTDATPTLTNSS
T2 sequence (P49841 whole entry, looked up): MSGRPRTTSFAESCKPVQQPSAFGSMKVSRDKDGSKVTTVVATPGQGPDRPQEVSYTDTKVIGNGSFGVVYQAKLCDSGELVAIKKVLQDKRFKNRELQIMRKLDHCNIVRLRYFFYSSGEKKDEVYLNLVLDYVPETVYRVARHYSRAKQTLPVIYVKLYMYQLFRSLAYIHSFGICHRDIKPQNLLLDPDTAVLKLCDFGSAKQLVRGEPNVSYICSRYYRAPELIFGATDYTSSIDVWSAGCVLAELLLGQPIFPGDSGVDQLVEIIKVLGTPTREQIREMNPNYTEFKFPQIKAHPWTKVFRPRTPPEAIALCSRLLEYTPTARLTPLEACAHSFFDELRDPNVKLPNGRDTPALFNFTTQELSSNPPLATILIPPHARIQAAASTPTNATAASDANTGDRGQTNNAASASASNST
T1 sequence (Q00535 whole entry): as the sequence (Q00535 whole entry, the tested form may be a part) above
T1 sequence (Q15078 99-307 partner limits assumed): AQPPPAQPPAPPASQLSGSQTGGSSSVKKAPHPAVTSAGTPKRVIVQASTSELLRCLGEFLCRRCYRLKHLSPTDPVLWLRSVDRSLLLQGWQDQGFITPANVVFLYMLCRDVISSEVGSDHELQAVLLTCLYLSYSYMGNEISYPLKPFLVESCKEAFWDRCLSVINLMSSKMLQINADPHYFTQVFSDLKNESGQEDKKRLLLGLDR

`Nc1ccc2[nH]ccc2c1`: the residual activity was 73% in assay [1] and 42% in assay [2].

Turning to `COC(=O)c1ccc2[nH]ccc2c1`, the residual activity is 99% in assay [1] and 71% in assay [2].

As for `COc1ccc2[nH]ccc2c1`, the residual activity in [3] was determined as 55%; in assay [1], 3%; in assay [4] it was 87%; in assay [2] it was 3%.

Take `COc1ccc2c(c1)C(=O)C(c1[nH]c3ccccc3c1O)=N2`: the IC50 in assay [5], in assay [6] and in assay [7] was above 100 µM each time.

With `c1cnc2[nH]ccc2c1`, the figures for the residual activity in [1] and in assay [2] were 103% and 89%, respectively.

As for `COc1cc2cc[nH]c2cc1OC`, the residual activity in assay [1] came to 80%; in assay [2] it was 62%.

For the molecule `Fc1ccc2cc[nH]c2c1`, the residual activity in assay [1] stood at 97%; in [2], 87%.

For the molecule `Cc1cccc2cc[nH]c12`, the residual activity in assay [1] was 90%; in assay [2], 59%.

Consider `Cc1ccc2[nH]ccc2c1`, for which the residual activity in [8] is 45%; in assay [9], 89%; in assay [1] it was 19%; in assay [2], 15%.

For the molecule `c1ccc2[nH]ccc2c1`, the residual activity turned out to be 68% in [8], 78% in assay [9], 81% in assay [1] and 76% in assay [2].

In the case of `O=C1Nc2ccccc2/C1=C1/Nc2ccccc2C1=O` [INDIRUBIN], the IC50 – broadly, the point on the concentration scale where inhibition reaches its midpoint – in assay [6] was 2.5 µM.

In the case of `O=C1/C(=C2\Nc3ccccc3C2=O)Nc2ccccc21` [INDIGO], the IC50 in assay [6] and in assay [7] was above 100 µM each time.

On to `COc1ccc2c(c1)C(=O)C(c1[nH]c3ccc(OC)cc3c1O)=N2`, for which the IC50 was 1.2 µM in assay [5], 6 µM in [6] and 26 µM in [7].

As to `Brc1ccc2[nH]ccc2c1`, the residual activity was 25% in assay [10], 56% in assay [1], 22% in [11] and 44% in [4].

Consider `Clc1cccc2cc[nH]c12`, for which the residual activity is 110% in assay [10] and 82% in [1].

As to `O=[N+]([O-])c1ccc2cc[nH]c2c1`, the residual activity in assay [8] (in the assay text read “cytochrome P450 2A6 L240C/N297Q mutant” for “wild-type cytochrome P450 2A6”) is 63%; in assay [1], 107%.

As for `COc1ccc2c(c1)C(=O)C(c1c(O)[nH]c3ccccc13)=N2`, the values for the IC50 in assay [5], in assay [6] and in assay [7] were 2.1 µM, 0.6 µM and 1.2 µM, respectively.

As for `Cc1ccc2c(c1)C(=O)C(c1c(O)[nH]c3ccccc13)=N2`, the IC50 in [6] was 0.55 µM; in assay [7], 1.9 µM.

As for `Cc1ccc2[nH]c(O)c(C3=Nc4ccccc4C3=O)c2c1`, the IC50 worked out at 0.8 µM in assay [6] and 5 µM in assay [7].

In the case of `COc1ccc2[nH]c(O)c(C3=Nc4ccccc4C3=O)c2c1`, the IC50 amounted to 1.5 µM in assay [5], 0.8 µM in assay [6] and 1.2 µM in assay [7].

As for `COc1ccc2c(c1)C(=O)C(c1c(O)[nH]c3ccc(OC)cc13)=N2`, the IC50 in [5] was 0.4 µM; in assay [6], 0.2 µM; in assay [7], 0.8 µM.
